Results reported in ChEMBL document CHEMBL4414574, “Structure-Based Discovery and Development of a Series of Potent and Selective Bromodomain and Extra-Terminal Protein Inhibitors” (J Med Chem, 2019).
Activity calls are given as the source filed them. The calls are words filed in the database; no cut-off is given here.

Columns and labels:
CYP2C19 = CYP2C19 (Homo sapiens, UniProt P33261); test: Reversible inhibition of CYP2C19 in human liver microsomes at 10 uM using mephenytoin as substrate preincubated for 5 mins followed by NADPH generating system addition and measured after 20 mins relative to control; type: ADME; conditions: probe mephenytoin
CYP2C19, sequence (P33261 whole entry): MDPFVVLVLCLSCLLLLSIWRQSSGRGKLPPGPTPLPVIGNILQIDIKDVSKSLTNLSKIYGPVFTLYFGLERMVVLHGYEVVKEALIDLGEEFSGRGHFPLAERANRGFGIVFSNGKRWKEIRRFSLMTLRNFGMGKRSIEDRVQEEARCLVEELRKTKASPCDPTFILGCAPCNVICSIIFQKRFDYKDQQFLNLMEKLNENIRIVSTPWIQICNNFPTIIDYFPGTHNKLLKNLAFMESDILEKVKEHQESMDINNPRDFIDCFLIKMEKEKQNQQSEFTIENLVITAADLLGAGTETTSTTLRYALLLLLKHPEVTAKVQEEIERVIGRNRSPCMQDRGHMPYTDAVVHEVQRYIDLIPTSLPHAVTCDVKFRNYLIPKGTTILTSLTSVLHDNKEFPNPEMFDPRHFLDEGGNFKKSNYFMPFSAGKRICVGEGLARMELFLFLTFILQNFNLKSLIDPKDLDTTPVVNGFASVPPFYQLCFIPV
Summary of the method: (§1)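 Human liver microsomes 0.2 mg/mL, 100 mM phosphate pH 7.4, 10 μM test compound, probe cocktail (10 μM midazolam, 100 μM testosterone, 10 μM dextromethorphan, 20 μM diclofenac, 100 μM phenacetin, 100 μM mephenytoin); organic solvent <1%; 5 min preincubation at 37 °C, started with NADPH-generating system, 20 min reaction; metabolite formation expressed relative to PBS control.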

Cytochrome P450 2D6 = Cytochrome P450 2D6 (Homo sapiens, UniProt P10635); test: Time-dependent inhibition of CYP2D6 in human liver microsomes at 10 uM using dextromethorphan as substrate preincubated up to 30 mins followed by NADPH generating system addition and measured after 10 mins; type: ADME
Cytochrome P450 2D6, sequence (P10635 whole entry): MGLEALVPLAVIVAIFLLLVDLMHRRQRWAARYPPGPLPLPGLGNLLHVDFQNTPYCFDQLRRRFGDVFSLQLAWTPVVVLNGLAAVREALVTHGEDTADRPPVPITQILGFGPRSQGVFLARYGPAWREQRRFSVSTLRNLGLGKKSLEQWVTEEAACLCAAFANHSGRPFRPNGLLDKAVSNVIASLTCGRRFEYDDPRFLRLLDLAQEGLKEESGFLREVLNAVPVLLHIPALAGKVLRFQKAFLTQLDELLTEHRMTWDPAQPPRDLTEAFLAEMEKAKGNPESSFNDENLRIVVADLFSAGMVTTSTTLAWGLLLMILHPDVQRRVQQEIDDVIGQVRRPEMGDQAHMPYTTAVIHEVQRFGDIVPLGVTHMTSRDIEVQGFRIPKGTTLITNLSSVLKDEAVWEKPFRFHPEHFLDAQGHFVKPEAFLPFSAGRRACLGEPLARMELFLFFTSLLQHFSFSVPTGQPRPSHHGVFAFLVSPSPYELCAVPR
Summary of the method: (§2)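 Human liver microsomes 0.2 mg/mL, 100 mM phosphate pH 7.4, 10 μM test compound, preincubated 0, 5, 10 and 30 min at 37 °C; then NADPH plus probe cocktail (5 μM midazolam, 50 μM testosterone, 5 μM dextromethorphan, 10 μM diclofenac, 50 μM phenacetin, 50 μM S-(+)-mephenytoin) added; 10 min reaction; kobs in units of 10^-4/min.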

[1] = target: T1, Bromodomain-containing protein 4 (Homo sapiens, UniProt O60885); test: Displacement of 5-FITC labelled (+)-JQ1 from His6-tagged human BRD4 bromodomain 1 expressed in Escherichia coli BL21(DE3) )-codon plus-RIL cells incubated for 4 hrs in dark condition by fluorescence anisotropy binding assay
Cytochrome P450 1A2 = target: T2, Cytochrome P450 1A2 (Homo sapiens, UniProt P05177); test: Time-dependent inhibition of CYP1A2 in human liver microsomes at 10 uM using phenacetin as substrate preincubated up to 30 mins followed by NADPH generating system addition and measured after 10 mins; type: ADME; summary of the method: as §2
T2 sequence (P05177 whole entry): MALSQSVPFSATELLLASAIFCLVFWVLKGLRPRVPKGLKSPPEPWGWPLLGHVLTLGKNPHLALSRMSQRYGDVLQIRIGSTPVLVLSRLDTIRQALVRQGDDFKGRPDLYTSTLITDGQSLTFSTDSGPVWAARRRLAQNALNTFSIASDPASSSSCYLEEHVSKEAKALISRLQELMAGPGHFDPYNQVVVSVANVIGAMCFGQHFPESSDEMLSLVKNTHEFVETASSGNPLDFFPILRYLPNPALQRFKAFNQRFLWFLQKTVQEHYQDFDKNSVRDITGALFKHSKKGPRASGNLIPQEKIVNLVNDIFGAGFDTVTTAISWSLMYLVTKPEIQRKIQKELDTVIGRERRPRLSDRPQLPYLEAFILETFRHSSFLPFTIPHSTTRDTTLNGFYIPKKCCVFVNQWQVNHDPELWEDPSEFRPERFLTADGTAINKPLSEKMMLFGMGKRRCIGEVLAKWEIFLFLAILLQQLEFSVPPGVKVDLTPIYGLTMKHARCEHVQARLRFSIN

[2] = Half life in human liver microsomes at 1 uM preincubated for 5 mins followed by NADPH addition and measured after 5 to 30 mins by LC/MS/MS analysis; type: ADME, Microsome
Cytochrome P450 2C9 = Cytochrome P450 2C9 (Homo sapiens, UniProt P11712); test: Time-dependent inhibition of CYP2C9 in human liver microsomes at 10 uM using diclofenac as substrate preincubated up to 30 mins followed by NADPH generating system addition and measured after 10 mins; type: ADME; summary of the method: as §2
[3] = AUC (0 to infinity) in ICR mouse at 3 mg/kg, po administered via gavage measured after 0.25 to 24 hrs by UPLC/MS analysis; type: ADME, organism-based; set-up: dose 3 mg/kg, time infinity, route oral; conditions: in vivo
Summary of the method: (§3)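 Male ICR mice were dosed orally in 1% DMSO/0.5% HPMC vehicle. Plasma (and brain, where stated) concentrations gave Tmax, Cmax, T1/2, AUC0-t and AUC0-inf.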

[4] = Intrinsic clearance in mouse liver microsomes at 1 uM preincubated for 5 mins followed by NADPH addition and measured after 5 to 30 mins by LC/MS/MS analysis; type: ADME, Microsome; conditions: read-out: CLH
Summary of the method: (§4)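 Liver microsomes (0.5 mg/mL) preincubated 5 min at 37 °C with 1 μM compound in 0.1 M phosphate buffer pH 7.4 containing 1 mM EDTA and 5 mM MgCl2; started with 1 mM NADPH; sampled at 0, 5, 10 and 30 min; quenched with cold acetonitrile; parent remaining quantified by LC/MS/MS.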

[5] = Cmax in ICR mouse at 3 mg/kg, po administered via gavage measured after 0.25 to 24 hrs by UPLC/MS analysis; type: ADME, organism-based; set-up: dose 3 mg/kg, route oral; conditions: in vivo
Summary of the method: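 Male ICR mice dosed orally in 1% DMSO/0.5% HPMC vehicle; plasma or brain drug levels used to derive Tmax, Cmax, AUC0-t, AUC0-inf and T1/2.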

[6] = target: Bromodomain-containing protein 2 (Homo sapiens) (UniProt P25440); test: Inhibition of BRD2 bromodomain 1 (unknown origin)
Bromodomain-containing protein 2 (Homo sapiens), sequence (P25440 whole entry, looked up): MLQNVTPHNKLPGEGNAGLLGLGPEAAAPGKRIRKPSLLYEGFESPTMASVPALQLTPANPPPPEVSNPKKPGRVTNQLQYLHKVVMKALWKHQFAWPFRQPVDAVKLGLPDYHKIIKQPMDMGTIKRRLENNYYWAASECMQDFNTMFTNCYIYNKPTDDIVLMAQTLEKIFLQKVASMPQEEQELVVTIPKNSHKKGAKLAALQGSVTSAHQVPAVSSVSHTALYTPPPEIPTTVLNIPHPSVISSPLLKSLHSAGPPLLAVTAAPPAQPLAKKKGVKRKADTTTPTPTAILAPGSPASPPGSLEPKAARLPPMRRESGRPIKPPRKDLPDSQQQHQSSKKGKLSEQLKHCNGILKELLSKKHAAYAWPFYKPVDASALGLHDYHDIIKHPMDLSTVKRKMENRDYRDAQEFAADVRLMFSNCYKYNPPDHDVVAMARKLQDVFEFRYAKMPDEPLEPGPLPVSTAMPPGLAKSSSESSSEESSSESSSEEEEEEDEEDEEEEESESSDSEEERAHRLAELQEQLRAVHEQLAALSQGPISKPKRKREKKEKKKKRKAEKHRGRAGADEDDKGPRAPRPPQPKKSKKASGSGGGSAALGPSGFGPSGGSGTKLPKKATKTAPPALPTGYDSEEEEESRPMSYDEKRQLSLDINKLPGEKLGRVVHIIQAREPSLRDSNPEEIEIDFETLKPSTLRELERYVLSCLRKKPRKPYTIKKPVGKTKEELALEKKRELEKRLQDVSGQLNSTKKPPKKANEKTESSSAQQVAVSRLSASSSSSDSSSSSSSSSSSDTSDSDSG

[7] = AUC (0 to t) in ICR mouse at 3 mg/kg, po administered via gavage measured after 0.25 to 24 hrs by UPLC/MS analysis; type: ADME, organism-based; set-up: time upper 24 hr, time lower 0.25 hr, dose 3 mg/kg, route oral; conditions: in vivo; summary of the method: as §3
[8] = Solubility of the compound in water; type: physicochemical; conditions: buffer
Cytochrome P450 2C19 = Cytochrome P450 2C19 (Homo sapiens, UniProt P33261); test: Time-dependent inhibition of CYP2C19 in human liver microsomes at 10 uM using mephenytoin as substrate preincubated up to 30 mins followed by NADPH generating system addition and measured after 10 mins; type: ADME; summary of the method: as §2
Cytochrome P450 2C19, sequence (P33261 whole entry): as the sequence (P33261 whole entry) above

CYP2C9 = CYP2C9 (Homo sapiens, UniProt P11712); test: Reversible inhibition of CYP2C9 in human liver microsomes at 10 uM using diclofenac as substrate preincubated for 5 mins followed by NADPH generating system addition and measured after 20 mins relative to control; type: ADME; conditions: probe diclofenac; summary of the method: as §1
[9] = Tmax in ICR mouse at 3 mg/kg, po administered via gavage measured after 0.25 to 24 hrs by UPLC/MS analysis; type: ADME, organism-based; conditions: in vivo
Summary of the method: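 Male ICR mice dosed orally (3, 10 or 100 mg/kg, per line) in 1% DMSO/0.5% HPMC vehicle; plasma drug levels measured.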

[10] = target: T1, Bromodomain-containing protein 4; test: Inhibition of BRD4 bromodomain 1 (unknown origin)
Summary of the method: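 BRD4 BD1 (His6-tagged, E. coli BL21(DE3)-expressed, Ni-NTA purified) at 10 nM with 5 nM FITC-labelled (+)-JQ1 tracer; 50 mM HEPES pH 7.4, 150 mM NaCl, 0.5 mM CHAPS, DMSO 2‰ final; graded inhibitor; 4 h dark equilibration at room temperature; fluorescence anisotropy read (ex 485/em 530 nm). IC50 from two independent experiments in duplicate, mean ± SEM.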

[11] = Half life in ICR mouse at 3 mg/kg, po administered via gavage measured after 0.25 to 24 hrs by UPLC/MS analysis; type: ADME, organism-based; conditions: in vivo
Summary of the method: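 Male ICR mice dosed orally; vehicle 1% DMSO/0.5% HPMC. Plasma pharmacokinetic parameters, including T1/2, were determined after the single oral dose.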

[12] = Solubility of the compound at pH 2 to 7; type: physicochemical; conditions: buffer
CYP3A4 = CYP3A4 (Homo sapiens, UniProt P08684); test: Reversible inhibition of CYP3A4 in human liver microsomes at 10 uM using midazolam or testosterone as substrate preincubated for 5 mins followed by NADPH addition and measured after 20 mins relative to control; type: ADME; conditions: probe midazolam or testosterone; summary of the method: as §1
Cytochrome P450 3A4 = Cytochrome P450 3A4 (Homo sapiens, UniProt P08684); test: Time-dependent inhibition of CYP3A4 in human liver microsomes at 10 uM using midazolam or testosterone as substrate preincubated up to 30 mins followed by NADPH generating system addition and measured after 10 mins; type: ADME; summary of the method: as §2
[13] = target: Bromodomain-containing protein 2 (Homo sapiens) (UniProt P25440); test: Inhibition of BRD2 bromodomain 2 (unknown origin)
Summary of the method: (§5)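 Bromodomain binding panel (32 bromodomains) screened at 1 μM; primary binding read-out reported as percent of control, lower values meaning stronger binding.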

[14] = target: Histone acetyltransferase p300 (Homo sapiens) (UniProt Q09472); test: Inhibition of EP300 (unknown origin) at 1 uM; summary of the method: as §5
Histone acetyltransferase p300 (Homo sapiens), sequence (Q09472 whole entry): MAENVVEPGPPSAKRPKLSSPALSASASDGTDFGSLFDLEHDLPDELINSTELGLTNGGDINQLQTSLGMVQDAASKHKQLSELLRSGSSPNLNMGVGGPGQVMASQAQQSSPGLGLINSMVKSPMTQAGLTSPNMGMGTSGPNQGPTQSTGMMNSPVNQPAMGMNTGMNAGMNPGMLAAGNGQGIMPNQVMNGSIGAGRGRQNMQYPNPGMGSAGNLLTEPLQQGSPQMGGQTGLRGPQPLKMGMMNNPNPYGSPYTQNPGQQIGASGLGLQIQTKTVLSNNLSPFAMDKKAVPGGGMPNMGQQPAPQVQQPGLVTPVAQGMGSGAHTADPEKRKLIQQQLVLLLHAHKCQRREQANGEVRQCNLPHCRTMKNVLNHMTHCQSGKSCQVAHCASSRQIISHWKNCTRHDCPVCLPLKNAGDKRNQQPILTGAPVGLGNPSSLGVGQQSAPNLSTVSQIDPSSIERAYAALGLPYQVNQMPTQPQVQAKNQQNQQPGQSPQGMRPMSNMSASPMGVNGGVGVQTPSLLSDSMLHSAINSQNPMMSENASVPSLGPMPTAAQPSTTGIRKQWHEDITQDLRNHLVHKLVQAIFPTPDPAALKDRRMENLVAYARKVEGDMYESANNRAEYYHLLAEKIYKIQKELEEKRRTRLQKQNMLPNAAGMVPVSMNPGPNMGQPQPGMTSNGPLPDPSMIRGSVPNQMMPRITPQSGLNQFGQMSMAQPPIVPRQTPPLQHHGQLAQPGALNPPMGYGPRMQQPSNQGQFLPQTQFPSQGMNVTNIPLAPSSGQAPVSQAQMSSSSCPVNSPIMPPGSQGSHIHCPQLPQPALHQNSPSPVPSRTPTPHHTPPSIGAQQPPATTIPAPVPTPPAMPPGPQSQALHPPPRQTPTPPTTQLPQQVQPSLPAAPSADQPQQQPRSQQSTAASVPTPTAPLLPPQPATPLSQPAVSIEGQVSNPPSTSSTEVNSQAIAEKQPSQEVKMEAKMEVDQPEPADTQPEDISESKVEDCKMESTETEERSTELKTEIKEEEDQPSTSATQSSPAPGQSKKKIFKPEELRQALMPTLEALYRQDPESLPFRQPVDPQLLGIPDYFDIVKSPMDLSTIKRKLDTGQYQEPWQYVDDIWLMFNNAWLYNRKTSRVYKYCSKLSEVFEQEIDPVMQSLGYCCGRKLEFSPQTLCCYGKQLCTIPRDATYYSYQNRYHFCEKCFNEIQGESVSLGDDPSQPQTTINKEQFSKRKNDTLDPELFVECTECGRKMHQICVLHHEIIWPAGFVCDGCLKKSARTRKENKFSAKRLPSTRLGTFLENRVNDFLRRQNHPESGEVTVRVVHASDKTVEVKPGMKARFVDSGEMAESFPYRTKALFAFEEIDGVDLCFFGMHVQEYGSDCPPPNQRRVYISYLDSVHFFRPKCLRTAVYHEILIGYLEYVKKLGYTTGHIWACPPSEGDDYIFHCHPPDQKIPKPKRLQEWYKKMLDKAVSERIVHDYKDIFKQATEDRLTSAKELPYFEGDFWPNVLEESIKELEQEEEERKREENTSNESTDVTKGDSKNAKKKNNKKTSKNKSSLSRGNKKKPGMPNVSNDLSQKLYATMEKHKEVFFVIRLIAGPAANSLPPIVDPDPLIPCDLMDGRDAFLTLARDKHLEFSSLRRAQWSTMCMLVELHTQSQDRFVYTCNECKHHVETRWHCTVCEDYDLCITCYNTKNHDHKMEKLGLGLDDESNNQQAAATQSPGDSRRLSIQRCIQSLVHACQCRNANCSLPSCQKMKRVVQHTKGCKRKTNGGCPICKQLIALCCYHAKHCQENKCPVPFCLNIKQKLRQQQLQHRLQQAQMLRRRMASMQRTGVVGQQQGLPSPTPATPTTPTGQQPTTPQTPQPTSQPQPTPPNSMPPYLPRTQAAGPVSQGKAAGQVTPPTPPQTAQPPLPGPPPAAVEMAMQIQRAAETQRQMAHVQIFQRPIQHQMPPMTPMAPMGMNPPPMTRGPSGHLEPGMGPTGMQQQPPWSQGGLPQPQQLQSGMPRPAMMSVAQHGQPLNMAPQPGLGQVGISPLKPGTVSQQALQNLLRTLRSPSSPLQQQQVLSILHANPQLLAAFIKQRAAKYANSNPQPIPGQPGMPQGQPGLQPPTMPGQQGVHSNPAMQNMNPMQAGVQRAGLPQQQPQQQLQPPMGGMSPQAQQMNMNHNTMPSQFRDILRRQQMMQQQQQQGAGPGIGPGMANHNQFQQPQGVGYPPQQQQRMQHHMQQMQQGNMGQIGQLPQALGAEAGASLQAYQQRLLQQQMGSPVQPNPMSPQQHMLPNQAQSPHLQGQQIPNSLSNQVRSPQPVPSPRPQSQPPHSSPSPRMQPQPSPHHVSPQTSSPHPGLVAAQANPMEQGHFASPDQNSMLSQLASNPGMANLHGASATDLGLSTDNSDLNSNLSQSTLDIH

MM1.S [15] = test: Antiproliferative activity against human MM1S cells after 72 hrs by CCK8 or SRB assay; type: functional, cell-based
Summary of the method: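 IC50 against MM.1S cell proliferation was taken as the mean of three independent experiments, each run in triplicate, reported with SEM.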

MM1.S [16] = test: Antitumor activity against human MM1S cells xenografted in SCID mouse assessed as tumor growth at 20 mg/kg, po administered daily relative to control; type: functional
[17] = Intrinsic clearance in human liver microsomes at 1 uM preincubated for 5 mins followed by NADPH addition and measured after 5 to 30 mins by LC/MS/MS analysis; type: ADME, Microsome; conditions: read-out: CLH; summary of the method: as §4
[18] = Half life in mouse liver microsomes at 1 uM preincubated for 5 mins followed by NADPH addition and measured after 5 to 30 mins by LC/MS/MS analysis; type: ADME, Microsome; conditions: mouse liver microsomes
[19] = target: T1, Bromodomain-containing protein 4; test: Inhibition of BRD4 bromodomain 2 (unknown origin)

Compound: Cc1ccc(-n2c(C)nnc2-c2ccc3c(c2)N(C2CC2)C(C)C(=O)N3C)cc1 (configuration not stated)
- inhibition at 20 min, 10 µM (CYP2C19): 41%
- TDI (Cytochrome P450 2D6): Not Active
- IC50 [1]: 5.7 nM
- TDI (Cytochrome P450 1A2): Not Active
- half-life at 1 µM [2]: 31.5 min
- TDI (Cytochrome P450 2C9): Not Active
- AUC(0-inf) [3]: 244 ng·h/mL
- microsomal CLint at 1 µM [4]: 460 µL/min/mg
- Cmax [5]: 265 ng/mL
- inhibition activity call (active/inactive) [6]: Active
- AUC(0-t) [7]: 243 ng·h/mL
- solubility [8]: Insoluble
- TDI (Cytochrome P450 2C19): Not Active
- inhibition at 20 min, 10 µM (CYP2C9): 10%
- Tmax [9]: 18 min
- inhibition [10]: Active
- half-life [11]: 42 min
- solubility [12]: Insoluble
- inhibition at 20 min, 10 µM (CYP3A4): 3%
- TDI (Cytochrome P450 3A4): Not Active
- inhibition [13]: Active
- inhibition [14]: inactive
- IC50 (MM1.S [15]): 3.3 nM
- T/C (MM1.S [16]): 67.4%
- microsomal CLint at 1 µM [17]: 44 µL/min/mg
- half-life at 1 µM [18]: 3 min
- inhibition [19]: Active
